Test results reported in ChEMBL document CHEMBL3232927 (J Med Chem, 2014).

Experiments:
[1] = Retention time of the compound up to by LC/MS analysis; format: physicochemical
In short: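 Reversed-phase LC/MS on a C18 (ODS) column, 5 μm, 4.6 × 150 mm, flow 1 mL/min. Gradient from 56/44 to 98/2 methanol/water containing 15 mM NH4OAc over 15 min, then a final hold.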

[2] = Half life of the compound at C2 position in acetone-d6/D2O/CF3CO2H at 0.01 M by NMR spectroscopy analysis; format: physicochemical
In short: (§1)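 Silicates dissolved in acetone/water 10:1 (v/v) containing 1% TFA (measured pH 1.2) at ambient temperature. Silicate ester cleavage followed over time by NMR spectroscopy.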

MDA-MB-231 = experiment: Cytotoxicity against human MDA-MB-231 cells after 72 hrs by MTT assay; format: functional, cell-based; conditions: MDA-MB-231, 72 h
In short: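 MDA-MB-231 cells grown in MEM with 10% FBS and 1% pen/strep at 37 °C, seeded at 8000 cells/well in MEM with 5% FBS. 10 mM DMSO stocks were serially diluted in MEM/5% FBS: 1–10 000 nM for PTX-silicates, 0.1–1000 for DTX-silicates. Exposure 72 h, then MTT added and absorbance at 490 nm read at 60 min. IC50 from nonlinear regression of log concentration vs response; median of the IC50 distribution within the 95% confidence interval.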

[3] = Half life of the compound at C7 position in acetone-d6/D2O/CF3CO2H at 0.01 M by NMR spectroscopy analysis; format: physicochemical; in short: as §1

| SMILES | Retention_time [1] | t1/2 [2] | IC50 (MDA-MB-231) | t1/2 [3] |
| --- | --- | --- | --- | --- |
| CCO[Si](OCC)(OCC)O[C@@H](C(=O)O[C@H]1C[C@@]2(O)[C@@H](OC(=O)c3ccccc3)[C@@H]3[C@]4(OC(C)=O)CO[C@@H]4C[C@H](O)[C@@]3(C)C(=O)[C@H](OC(C)=O)C(=C1C)C2(C)C)[C@@H](NC(=O)c1ccccc1)c1ccccc1 | 13.8 min | 0.0617 h | 8.3 nM |  |
| CCCCCCCCO[Si](OCCCCCCCC)(OCCCCCCCC)O[C@@H](C(=O)O[C@H]1C[C@@]2(O)[C@@H](OC(=O)c3ccccc3)[C@@H]3[C@]4(OC(C)=O)CO[C@@H]4C[C@H](O)[C@@]3(C)C(=O)[C@H](OC(C)=O)C(=C1C)C2(C)C)[C@@H](NC(=O)c1ccccc1)c1ccccc1 | 22.1 min | 0.2 h | 7 nM |  |
| CC(=O)O[C@H]1C(=O)[C@@]2(C)[C@H]([C@H](OC(=O)c3ccccc3)[C@]3(O)C[C@H](OC(=O)[C@H](O[Si](OC(C)C)(OC(C)C)OC(C)C)[C@@H](NC(=O)c4ccccc4)c4ccccc4)C(C)=C1C3(C)C)[C@]1(OC(C)=O)CO[C@@H]1C[C@@H]2O | 15.4 min | 2 h | 4.2 nM |  |
| CC(=O)O[C@H]1C(=O)[C@@]2(C)[C@H]([C@H](OC(=O)c3ccccc3)[C@]3(O)C[C@H](OC(=O)[C@H](O[Si](OC4CC(C)CCC4C(C)C)(OC4CC(C)CCC4C(C)C)OC4CC(C)CCC4C(C)C)[C@@H](NC(=O)c4ccccc4)c4ccccc4)C(C)=C1C3(C)C)[C@]1(OC(C)=O)CO[C@@H]1C[C@@H]2O (stereo partly specified) | 24.5 min | 1150 h | 590 nM |  |
| CCO[Si](O[C@@H](C(=O)O[C@H]1C[C@@]2(O)[C@@H](OC(=O)c3ccccc3)[C@@H]3[C@]4(OC(C)=O)CO[C@@H]4C[C@H](O)[C@@]3(C)C(=O)[C@H](OC(C)=O)C(=C1C)C2(C)C)[C@@H](NC(=O)c1ccccc1)c1ccccc1)(OC(C)(C)C)OC(C)(C)C | 16.1 min | 200 h | 260 nM |  |
| CC[Si](CC)(CC)O[C@@H](C(=O)O[C@H]1C[C@@]2(O)[C@@H](OC(=O)c3ccccc3)[C@@H]3[C@]4(OC(C)=O)CO[C@@H]4C[C@H](O)[C@@]3(C)C(=O)[C@H](OC(C)=O)C(=C1C)C2(C)C)[C@@H](NC(=O)c1ccccc1)c1ccccc1 | 15.4 min |  | 220 nM |  |
| CCO[Si](OCC)(OCC)O[C@H]1C[C@H]2OC[C@@]2(OC(C)=O)[C@H]2[C@H](OC(=O)c3ccccc3)[C@]3(O)C[C@H](OC(=O)[C@H](O[Si](OCC)(OCC)OCC)[C@@H](NC(=O)c4ccccc4)c4ccccc4)C(C)=C([C@@H](OC(C)=O)C(=O)[C@]12C)C3(C)C | 16.6 min | 0.0767 h | 12 nM | 0.55 h |
| CCCCCCCCO[Si](OCCCCCCCC)(OCCCCCCCC)O[C@H]1C[C@H]2OC[C@@]2(OC(C)=O)[C@H]2[C@H](OC(=O)c3ccccc3)[C@]3(O)C[C@H](OC(=O)[C@H](O[Si](OCCCCCCCC)(OCCCCCCCC)OCCCCCCCC)[C@@H](NC(=O)c4ccccc4)c4ccccc4)C(C)=C([C@@H](OC(C)=O)C(=O)[C@]12C)C3(C)C |  | 0.3 h | 280 nM | 3.33 h |
| CC(=O)O[C@H]1C(=O)[C@]2(C)[C@@H](O[Si](OC(C)C)(OC(C)C)OC(C)C)C[C@H]3OC[C@@]3(OC(C)=O)[C@H]2[C@H](OC(=O)c2ccccc2)[C@]2(O)C[C@H](OC(=O)[C@H](O[Si](OC(C)C)(OC(C)C)OC(C)C)[C@@H](NC(=O)c3ccccc3)c3ccccc3)C(C)=C1C2(C)C | 18.9 min | 2.17 h | 1600 nM | 25 h |
| CCO[Si](OCC)(OCC)O[C@H]1C[C@H]2OC[C@@]2(OC(C)=O)[C@H]2[C@H](OC(=O)c3ccccc3)[C@]3(O)C[C@H](OC(=O)[C@H](O)[C@@H](NC(=O)c4ccccc4)c4ccccc4)C(C)=C([C@@H](OC(C)=O)C(=O)[C@]12C)C3(C)C | 14.6 min |  | 18 nM | 0.5 h |
| CCCCCCCCO[Si](OCCCCCCCC)(OCCCCCCCC)O[C@H]1C[C@H]2OC[C@@]2(OC(C)=O)[C@H]2[C@H](OC(=O)c3ccccc3)[C@]3(O)C[C@H](OC(=O)[C@H](O)[C@@H](NC(=O)c4ccccc4)c4ccccc4)C(C)=C([C@@H](OC(C)=O)C(=O)[C@]12C)C3(C)C | 24.6 min |  | 290 nM | 2.5 h |
| CC(=O)O[C@H]1C(=O)[C@]2(C)[C@@H](O[Si](OC(C)C)(OC(C)C)OC(C)C)C[C@H]3OC[C@@]3(OC(C)=O)[C@H]2[C@H](OC(=O)c2ccccc2)[C@]2(O)C[C@H](OC(=O)[C@H](O)[C@@H](NC(=O)c3ccccc3)c3ccccc3)C(C)=C1C2(C)C | 16.4 min |  | 260 nM | 28.33 h |
| CCO[Si](OCC)(OCC)O[C@@H](C(=O)O[C@H]1C[C@@]2(O)[C@@H](OC(=O)c3ccccc3)[C@@H]3[C@]4(OC(C)=O)CO[C@@H]4C[C@H](O)[C@@]3(C)C(=O)[C@H](O)C(=C1C)C2(C)C)[C@@H](NC(=O)OC(C)(C)C)c1ccccc1 | 14.1 min | 0.183 h | 2.5 nM |  |
| CC(=O)O[C@@]12CO[C@@H]1C[C@H](O)[C@@]1(C)C(=O)[C@H](O)C3=C(C)[C@@H](OC(=O)[C@H](O[Si](OC(C)C)(OC(C)C)OC(C)C)[C@@H](NC(=O)OC(C)(C)C)c4ccccc4)C[C@@](O)([C@@H](OC(=O)c4ccccc4)[C@H]21)C3(C)C | 15.9 min | 4.33 h | 0.2 nM |  |
| CCO[Si](O[C@@H](C(=O)O[C@H]1C[C@@]2(O)[C@@H](OC(=O)c3ccccc3)[C@@H]3[C@]4(OC(C)=O)CO[C@@H]4C[C@H](O)[C@@]3(C)C(=O)[C@H](O)C(=C1C)C2(C)C)[C@@H](NC(=O)OC(C)(C)C)c1ccccc1)(OC(C)(C)C)OC(C)(C)C | 16.4 min | 226.67 h | 430 nM |  |
| CC(=O)O[C@H]1C(=O)[C@@]2(C)[C@H]([C@H](OC(=O)c3ccccc3)[C@]3(O)C[C@H](OC(=O)[C@H](O[Si](OC(C)=O)(OC(C)(C)C)OC(C)(C)C)[C@@H](NC(=O)c4ccccc4)c4ccccc4)C(C)=C1C3(C)C)[C@]1(OC(C)=O)CO[C@@H]1C[C@@H]2O |  | 0.583 h |  |  |
| CC(=O)O[C@@]12CO[C@@H]1C[C@H](O)[C@@]1(C)C(=O)[C@H](O)C3=C(C)[C@@H](OC(=O)[C@H](O)[C@@H](NC(=O)OC(C)(C)C)c4ccccc4)C[C@@](O)([C@@H](OC(=O)c4ccccc4)[C@H]21)C3(C)C.O.O.O [DOCETAXEL] | 10.9 min |  | 1 nM |  |
| CC(=O)O[C@H]1C(=O)[C@@]2(C)[C@H]([C@H](OC(=O)c3ccccc3)[C@]3(O)C[C@H](OC(=O)[C@H](O)[C@@H](NC(=O)c4ccccc4)c4ccccc4)C(C)=C1C3(C)C)[C@]1(OC(C)=O)CO[C@@H]1C[C@@H]2O [PACLITAXEL] | 10.5 min |  | 5.6 nM |  |
